Test [1] concerns SPOP-53BP1 interaction. Put plainly: Co-IP of SPOP-53BP1 interaction in 293T cells with kinase inhibitors and IR. It counts as cell-based. The settings on record: IR for 1 hour. The essentials: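 293T cells (DMEM, 10% FBS) transiently transfected with tagged constructs by lipofection, pretreated with kinase inhibitors (DMSO vehicle), then irradiated and harvested 1 h later. Lysed in BC100 buffer 24 h post-transfection; FLAG-tagged proteins pulled down on anti-FLAG M2 agarose, HA-tagged with anti-HA plus protein A/G beads, overnight at 4°C. Immunoblot on nitrocellulose with ECL detection.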

The test system of the next test is 53BP1 polyubiquitination. Briefly: In vivo ubiquitination assay of 53BP1. Conditions: CPT treatment, fig. S2E. It counts as cell-based.
The test system of test [2] is SPOP-53BP1 interaction. Briefly: Co-IP of SPOP-53BP1 interaction after DNA damage. It counts as cell-based. Conditions: DNA damage by CPT.
The subject of test [3] is 53BP1 FFR polyubiquitination. Briefly: In vivo ubiquitination assay of 53BP1 FFR. It counts as cell-based. The settings on record: CPT treatment, fig. S2H.
Another test deals with BPH1 cells. Put plainly: Karyotype analysis, chromosome breaks. It counts as cell-based. Conditions: SPOP F133V-expressing BPH1 cells, CPT 1 μM for 24 hours; largely reversed by 53BP1 co-KO.
A further test has as its system 53BP1. Put plainly: Immunodepletion of PC-3 lysate with 53BP1 antibody. It counts as binding. Conditions: IR 4 Gy, 1 hour, immunodepleted five times. The method in brief: (§1)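 PC-3 cells were grown in RPMI with 10% FBS, irradiated (4 Gy), and lysed 1 h later. Lysate was immunodepleted five times with antibody to L3MBTL1 or to 53BP1, with preimmune sera as control. Read-out was Western blot: SDS-PAGE, transfer to nitrocellulose, blocking in TBS (pH 7.4) with 5% nonfat milk and 0.1% Tween 20, primary antibody overnight at 4°C, secondary 1 h at room temperature.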

The test system of another test is L3MBTL1. Put plainly: Immunodepletion of PC-3 lysate with L3MBTL1 antibody. Conditions: IR 4 Gy, 1 hour, immunodepleted five times. It counts as binding. The essentials:
as §1

In test [4] the target is SPOP MATH domain (residues 28 to 164) D140G (human, UniProt O43791 28-164, D140G). Briefly: crystal structure.
SPOP MATH domain (residues 28 to 164) D140G, sequence (O43791 28-164 D140G): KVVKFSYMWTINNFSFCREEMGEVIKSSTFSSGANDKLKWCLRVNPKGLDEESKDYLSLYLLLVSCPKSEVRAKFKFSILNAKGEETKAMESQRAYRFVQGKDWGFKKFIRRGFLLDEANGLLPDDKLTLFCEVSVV

Regarding `O=c1cc(-c2cccc3c2Sc2ccccc2S3)oc(N2CCOCC2)c1` [ATM kinase inhibitor], the “effect on SPOP-53BP1 interaction” value with SPOP-53BP1 interaction [1] is “attenuated the SPOP-53BP1 interaction”.

On to `CC[C@@]1(O)C(=O)OCc2c1cc1n(c2=O)Cc2cc3ccccc3nc2-1` [CPT, camptothecin], for which the “effect on SPOP-induced polyubiquitination of 53BP1” value in the test with 53BP1 polyubiquitination is recorded as “enhanced SPOP-induced polyubiquitination of 53BP1”. Further, the “effect on SPOP-53BP1 interaction” value with SPOP-53BP1 interaction [2] is recorded as “markedly enhanced”. For the same molecule, in test [3], the “effect on SPOP-increased 53BP1 FFR polyubiquitination” value is listed as “this effect was enhanced by CPT treatment”. The “number of intrachromosomal breaks per cell” value in the test with BPH1 cells is given as “marked increase in the number of intrachromosomal breaks per cell”.

Take “NPL4: valosin-containing protein/p97 cofactor NPL4”: the “fraction of NPL4 bound to 53BP1” value in the test with 53BP1 was “approximately 10%”. Further, in the test with L3MBTL1, the “fraction of NPL4 bound to L3MBTL1” value is “approximately 33%”.

Turning to PATPTASSSSSTTPT (peptide, UniProt Q12888 1636-1650, looked up) [53BP1 SBM synthetic peptide (residues 1636 to 1650)], in test [4], the binding result is “binds”.

For the origin of these results see publication PMC8213225 (Science Advances, 2021).
